According to ChEMBL document CHEMBL1687936, “Radiosynthesis and biological evaluation of L- and D-S-(3-[18F]fluoropropyl)homocysteine for tumor imaging using positron emission tomography” (J Med Chem, 2011):

Columns and labels:
HT-29 = assay: Drug uptake in human HT-29 cells in presence of amino acid transport system A inhibitor MeAIB; format: ADME, cell-based
Method in brief: (§1)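 Cells were prepared as for the uptake assay and preincubated at 37 °C with inhibitor at 12.5 mmol/L in PBS; controls received PBS. 0.37 MBq [18F]tracer was added and incubated 30 min at 37 °C. Cells were washed cold, lysed and γ-counted. Uptake is given as % of the control group, n = 3.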

A-375 = assay: Drug uptake in human A375 cells in presence of amino acid transport system A inhibitor MeAIB; format: ADME, cell-based; method in brief: as §1
Brain [1] = assay: Metabolic stability in brain of BALB/c nude mouse xenografted with human A375 cells assessed as radioactivity after 1 hrs by HPLC analysis; format: ADME, tissue-based, A-375; settings: in vivo
Method in brief: (§2)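 A375-tumored Balb/c nude mice received 18-20 MBq tracer iv. Plasma and urine were spiked with unlabeled FPHCys and KF and injected directly; tissues were sonicated in saline with carrier and centrifuged at 6000g. Radio-HPLC on C18 with methanol/phosphate buffer pH 6 gave intact fraction as authentic peak over total activity, at 0.25, 1 and 2 h.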

Spleen [2] = assay: Biodistribution in spleen of BALB/c nude mouse xenografted with human A375 cells at 0.8 to 1 MBq, iv after 15 mins by gamma-counter; format: ADME, organism-based, A-375; settings: in vivo, 0.25 h
Method in brief: (§3)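 Female Balb/c nude mice with s.c. A375 flank tumors, studied 26 days after tumor induction. Tracer 0.8-1 MBq in 100 μL saline given i.v. Groups of n = 5 killed at 15, 30, 60 and 120 min. Organs weighed and counted in a γ-counter against dilutions of the injected dose. Values are % ID/g wet tissue, mean ± SD.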

Spleen [3] = assay: Biodistribution in spleen of BALB/c nude mouse xenografted with human A375 cells at 0.8 to 1 MBq, iv after 30 mins by gamma-counter; format: ADME, organism-based, A-375; settings: in vivo, 0.5 h; method in brief: as §3
Spleen [4] = assay: Biodistribution in spleen of BALB/c nude mouse xenografted with human A375 cells at 0.8 to 1 MBq, iv after 60 mins by gamma-counter; format: ADME, organism-based, A-375; settings: in vivo, 1 h; method in brief: as §3
Kidney [5] = assay: Biodistribution in kidney of BALB/c nude mouse xenografted with human A375 cells at 0.8 to 1 MBq, iv after 15 mins by gamma-counter; format: ADME, organism-based, A-375; settings: in vivo, 0.25 h; method in brief: as §3
Kidney [6] = assay: Biodistribution in kidney of BALB/c nude mouse xenografted with human A375 cells at 0.8 to 1 MBq, iv after 120 mins by gamma-counter; format: ADME, organism-based, A-375; settings: in vivo, 2 h; method in brief: as §3
Muscle tissue = assay: Biodistribution in muscle of BALB/c nude mouse xenografted with human A375 cells at 0.8 to 1 MBq, iv after 60 mins by gamma-counter; format: ADME, organism-based, A-375; settings: in vivo, 1 h; method in brief: as §3
Bone [7] = assay: Biodistribution in bone of BALB/c nude mouse xenografted with human A375 cells at 0.8 to 1 MBq, iv after 15 mins by gamma-counter; format: ADME, organism-based, Bone element, A-375; settings: in vivo, 0.25 h; method in brief: as §3
Bone [8] = assay: Biodistribution in bone of BALB/c nude mouse xenografted with human A375 cells at 0.8 to 1 MBq, iv after 120 mins by gamma-counter; format: ADME, organism-based, Bone element, A-375; settings: in vivo, 2 h; method in brief: as §3
Lung [9] = assay: Biodistribution in lungs of BALB/c nude mouse xenografted with human A375 cells at 0.8 to 1 MBq, iv after 60 mins by gamma-counter; format: ADME, organism-based, A-375; settings: in vivo, 1 h; method in brief: as §3
Lung [10] = assay: Biodistribution in lungs of BALB/c nude mouse xenografted with human A375 cells at 0.8 to 1 MBq, iv after 120 mins by gamma-counter; format: ADME, organism-based, A-375; settings: in vivo, 2 h; method in brief: as §3
Heart [11] = assay: Biodistribution in heart of BALB/c nude mouse xenografted with human A375 cells at 0.8 to 1 MBq, iv after 30 mins by gamma-counter; format: ADME, organism-based, A-375; settings: in vivo, 0.5 h; method in brief: as §3
Heart [12] = assay: Biodistribution in heart of BALB/c nude mouse xenografted with human A375 cells at 0.8 to 1 MBq, iv after 120 mins by gamma-counter; format: ADME, organism-based, A-375; settings: in vivo, 2 h; method in brief: as §3
Brain [13] = assay: Biodistribution in brain of BALB/c nude mouse xenografted with human A375 cells at 0.8 to 1 MBq, iv after 30 mins by gamma-counter; format: ADME, organism-based, A-375; settings: in vivo, 0.5 h; method in brief: as §3
Brain [14] = assay: Biodistribution in brain of BALB/c nude mouse xenografted with human A375 cells at 0.8 to 1 MBq, iv after 60 mins by gamma-counter; format: ADME, organism-based, A-375; settings: in vivo, 1 h; method in brief: as §3
Brain [15] = assay: Biodistribution in brain of BALB/c nude mouse xenografted with human A375 cells at 0.8 to 1 MBq, iv after 120 mins by gamma-counter; format: ADME, organism-based, A-375; settings: in vivo, 2 h; method in brief: as §3
Pancreas [16] = assay: Biodistribution in pancreas of BALB/c nude mouse xenografted with human A375 cells at 0.8 to 1 MBq, iv after 15 mins by gamma-counter; format: ADME, organism-based, A-375; settings: in vivo, 0.25 h; method in brief: as §3
Pancreas [17] = assay: Biodistribution in pancreas of BALB/c nude mouse xenografted with human A375 cells at 0.8 to 1 MBq, iv after 120 mins by gamma-counter; format: ADME, organism-based, A-375; settings: in vivo, 2 h; method in brief: as §3
Blood [18] = assay: Biodistribution in blood of BALB/c nude mouse xenografted with human A375 cells at 0.8 to 1 MBq, iv after 60 mins by gamma-counter; format: ADME, organism-based, A-375; settings: in vivo, 1 h; method in brief: as §3
Blood [19] = assay: Biodistribution in blood of BALB/c nude mouse xenografted with human A375 cells at 0.8 to 1 MBq, iv after 120 mins by gamma-counter; format: ADME, organism-based, A-375; settings: in vivo, 2 h; method in brief: as §3
[20] = Biodistribution in tumor of BALB/c nude mouse xenografted with human A375 cells at 0.8 to 1 MBq, iv after 15 mins by gamma-counter; format: ADME, organism-based, Neoplasm, A-375; settings: in vivo, 0.25 h; method in brief: as §3
[21] = Biodistribution in tumor of BALB/c nude mouse xenografted with human A375 cells at 0.8 to 1 MBq, iv after 30 mins by gamma-counter; format: ADME, organism-based, Neoplasm, A-375; settings: in vivo, 0.5 h; method in brief: as §3
[22] = Biodistribution in tumor of BALB/c nude mouse xenografted with human A375 cells at 0.8 to 1 MBq, iv after 60 mins by gamma-counter; format: ADME, organism-based, Neoplasm, A-375; settings: in vivo, 1 h; method in brief: as §3
[23] = Metabolic stability in human A375 cells xenografted in BALB/c nude mouse assessed as radioactivity after 0.25 to 2 hrs by HPLC analysis; format: ADME, cell-based, A-375; settings: in vivo; method in brief: as §2
Pancreas [24] = assay: Metabolic stability in pancreas of BALB/c nude mouse xenografted with human A375 cells assessed as radioactivity after 0.25 to 1 hrs by HPLC analysis; format: ADME, tissue-based, A-375; settings: in vivo; method in brief: as §2
Brain [25] = assay: Metabolic stability in brain of BALB/c nude mouse xenografted with human A375 cells assessed as radioactivity after 0.25 to 1 hrs by HPLC analysis; format: ADME, tissue-based, A-375; settings: in vivo; method in brief: as §2
Urinary bladder = assay: Biodistribution in bladder of BALB/c nude mouse xenografted with human A375 cells after 60 mins by PET/CT imaging; format: ADME, organism-based, A-375; settings: in vivo, 1 h
Method in brief: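 Female Balb/c nude mice with A375 tumors (1×10^6 cells in Ca/Mg-free PBS injected s.c. in left flank at 6 weeks old). Mice under isoflurane in oxygen. 10 min CT scan, then 18-20 MBq tracer in 100 μL saline given i.v. with a 2 h PET acquisition. Coronal images at 60 min postinjection; n = 3.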

Plasma = assay: Drug level in plasma of BALB/c nude mouse xenografted with human A375 cells assessed as radioactivity in protein fractions after 0.25 to 2 hrs; format: ADME, cell-free, A-375; settings: in vivo
Method in brief: (§4)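 Female Balb/c nude mice bore subcutaneous A375 flank tumors and received 18-20 MBq tracer iv. Plasma or tissue was sonicated in 10% TCA with unlabeled FPHCys and KF, then centrifuged at 6000g; the pellet was re-extracted twice. Protein-bound fraction is pellet versus supernatant radioactivity, sampled at 0.25, 1 and 2 h.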

Pancreas [26] = assay: Drug level in pancreas extract of BALB/c nude mouse xenografted with human A375 cells assessed as radioactivity in protein fraction after 0.25 to 2 hrs; format: ADME, tissue-based, A-375; settings: in vivo; method in brief: as §4

SMILES	Drug uptake (HT-29)	Drug uptake (A-375)	Stability (Brain [1]) [%]	Drug uptake (Spleen [2]) [% ID/g]	Drug uptake (Spleen [3]) [% ID/g]	Drug uptake (Spleen [4]) [% ID/g]	Drug uptake (Kidney [5]) [% ID/g]	Drug uptake (Kidney [6]) [% ID/g]	Drug uptake (Muscle tissue) [% ID/g]	Drug uptake (Bone [7]) [% ID/g]	Drug uptake (Bone [8]) [% ID/g]	Drug uptake (Lung [9]) [% ID/g]	Drug uptake (Lung [10]) [% ID/g]	Drug uptake (Heart [11]) [% ID/g]	Drug uptake (Heart [12]) [% ID/g]	Drug uptake (Brain [13]) [% ID/g]	Drug uptake (Brain [14]) [% ID/g]	Drug uptake (Brain [15]) [% ID/g]	Drug uptake (Pancreas [16]) [% ID/g]	Drug uptake (Pancreas [17]) [% ID/g]	other results
Cl.N[C@@H](CCSCCC[18F])C(=O)O	Active	Active	90	5.05	4.18	2.11	15.4	3.92	2.52	3.33	1.69	2.62	1.63	4.2	1.37	2.57	1.3	2.57	14.3	3.77	Drug uptake (Blood [18]): 2.32 % ID/g; Drug uptake (Blood [19]): 1.38 % ID/g; Drug uptake [20]: 9.41 % ID/g; Drug uptake [21]: 8.28 % ID/g; Drug uptake [22]: 5.64 % ID/g; Stability [23]: 82%; Stability (Pancreas [24]): 85%; Stability (Brain [25]): 85%; Drug uptake (Urinary bladder): Active; Drug uptake (Plasma): 1%; Drug uptake (Pancreas [26]): 1%
Cl.N[C@H](CCSCCC[18F])C(=O)O	Active	Active	90	4.24	2.83	0.95	12.2	1.04	1.44	2.55	1.05	1.55	0.85	3.05	0.4	1.56	0.75	0.25	37.1	1.43	Drug uptake (Blood [18]): 0.89 % ID/g; Drug uptake (Blood [19]): 0.89 % ID/g; Drug uptake [20]: 6.01 % ID/g; Drug uptake [21]: 5.87 % ID/g; Drug uptake [22]: 3.91 % ID/g; Stability [23]: 82%; Stability (Pancreas [24]): 85%; Stability (Brain [25]): 85%; Drug uptake (Urinary bladder): Active; Drug uptake (Plasma): 1%; Drug uptake (Pancreas [26]): 1%
